# In ChEMBL document CHEMBL1122207, “Antitumor agents. 2. Bisguanylhydrazones of anthracene-9,10-dicarboxaldehydes” (1982):
# Tests used:
# Type in all cases: functional
# [1] = tested on: Mus musculus; test: Percent increase in median life span of BDF1 mice with P-388 leukemia at dose 3.1 mg/kg administered intraperitoneally; settings: BDF1, P388, ip, route intraperitoneal
# [2] = species: Mus musculus; test: Anticancer activity measured as the number of survivors of the total treated mice with P-388 leukemia at 30 days.
# Method in brief: (§1)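 BDF1 or CDF1 mice given 10^6 ascitic P-388 leukemia cells ip, then treated ip on days 1, 5 and 9. Cures are survivors over total treated at 30 days.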
# [3] = species: Mus musculus; test: Cures is the number of survivors of the total treated mice (10) with B-16 melanoma, at 60 days.
# Method in brief: (§2)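 BDF1 mice were implanted ip with a homogenate from 0.05 g of B-16 melanoma and dosed ip on days 1-9. Cures are survivors over total at 60 days.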
# [4] = tested on: Mus musculus; test: Percent increase in median life span of BDF1 mice with B-16 melanoma at dose 3.1 mg/kg administered intraperitoneally; settings: BDF1, B16, ip, route intraperitoneal
# Method in brief: (§3)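 BDF1 mice were implanted ip with a homogenate from 0.05 g of B-16 melanoma. Ip dosing ran on days 1-9, starting 24 h after implant, in dose-response studies following NCI protocols. The read-out was percent increase in life span (ILS). T/C ≥125% was taken as significant.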
# [5] = tested on: Mus musculus; test: Percent increase in median life span of BDF1 mice with P-388 leukemia at dose 100 mg/kg administered intraperitoneally; settings: BDF1, P388, ip, route intraperitoneal
# [6] = tested on: Mus musculus; test: Percent increase in median life span of BDF1 mice with B-16 melanoma at dose 6.00 mg/kg administered intraperitoneally; settings: BDF1, B16, ip, route intraperitoneal; method in brief: as §3
# [7] = tested on: Mus musculus; test: Percent increase in median life span of BDF1 mice with P-388 leukemia at dose 25 mg/kg administered intraperitoneally; settings: BDF1, P388, ip, route intraperitoneal
# [8] = species: Mus musculus; test: Number of survivors of the total treated mice with B-16 melanoma, at 60 days.; method in brief: as §2
# [9] = species: Mus musculus; test: Cures is the number of survivors of the total treated mice (6) with P-388 leukemia, at 30 days.; method in brief: as §1
# [10] = tested on: Mus musculus; test: Percent increase in median life span of BDF1 mice with P-388 leukemia at dose 6.25 mg/kg administered intraperitoneally; settings: BDF1, P388, ip, route intraperitoneal
# [11] = tested on: Mus musculus; test: Percent increase in median life span of BDF1 mice with B-16 melanoma at dose 3 mg/kg administered intraperitoneally; settings: BDF1, B16, ip, route intraperitoneal; method in brief: as §3
# [12] = tested on: Mus musculus; test: Percent increase in median life span of BDF1 mice with P-388 leukemia at dose 12.5 mg/kg administered intraperitoneally; settings: BDF1, P388, ip, route intraperitoneal
# [13] = tested on: Mus musculus; test: Percent increase in median life span of BDF1 mice with B-16 melanoma at dose 6 mg/kg administered intraperitoneally; settings: BDF1, B16, ip, route intraperitoneal; method in brief: as §3
# [14] = tested on: Mus musculus; test: Percent increase in median life span of BDF1 mice with B-16 melanoma at dose 1.5 mg/kg administered intraperitoneally; settings: BDF1, B16, ip, route intraperitoneal; method in brief: as §3
# [15] = tested on: Mus musculus; test: Percent increase in median life span of BDF1 mice with Colon 26 at dose 3.1 mg/kg administered intraperitoneally; 1, 5, 9 days of ip treatment relative to tumor inoculation; settings: BDF1, Colon 26, ip, 216 h, route intraperitoneal
# [16] = tested on: Mus musculus; test: Percent increase in median life span of BDF1 mice with P-388 leukemia at dose 6.25 mg/kg administered intraperitoneally; 1, 5, 9 days of ip treatment relative to tumor inoculation; settings: BDF1, P388, ip, 216 h, route intraperitoneal
# Method in brief: (§4)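 BDF1 or CDF1 mice given 10^6 ascitic leukemia cells ip, then dosed ip on days 1, 5 and 9. Read-out is percent increase in life span versus untreated controls. Cures were scored as survivors/total at 30 days; when cures reached 50% or more, the run was extended until a specific ILS could be calculated. T/C ≥125% counted as significant.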
# [17] = tested on: Mus musculus; test: Percent tumor inhibition at non-lethal dose was determined in BDF1 mice with madison lung 109 leukemia; 1, 5, 9 days of sc treatment relative to tumor inoculation
# [18] = tested on: Mus musculus; test: Percent increase in median life span of BDF1 mice with advanced P-388 leukemia at dose 12.5 mg/kg administered intraperitoneally; 4, 8, 12 days of ip treatment relative to tumor inoculation; settings: P388, ip, 288 h, route intraperitoneal
# [19] = tested on: Mus musculus; test: Percent increase in median life span of BDF1 mice with advanced L-1210 leukemia at dose 6.2 mg/kg administered intraperitoneally; treatment day +2 iv; settings: L1210
# [20] = tested on: Mus musculus; test: Percent increase in median life span of BDF1 mice with B-16 melanoma at dose 3 mg/kg administered intraperitoneally; 1-9 days of ip treatment relative to tumor inoculation; settings: BDF1, B16, ip, route intraperitoneal; method in brief: as §3
# [21] = tested on: Mus musculus; test: Percent increase in median life span of BDF1 mice with madison lung 109 leukemia administered intraperitoneally
# [22] = species: Mus musculus; test: Cures is the number of survivors of the total treated mice (8) with Colon 26, at 60 days.
# [23] = species: Mus musculus; test: Cures is the number of survivors of the total treated mice (6) with advanced L-1210 leukemia, at 30 days.
# Method in brief: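 Advanced L-1210 leukemia, with ip treatment on days 5, 9 and 13 relative to tumor inoculation.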
# [24] = species: Mus musculus; test: Cures is the number of survivors of the total treated mice (10) with Colon 26, at 60 days.
# [25] = tested on: Mus musculus; test: Percent increase in median life span of BDF1 mice with advanced B-16 melanoma at dose 6.2 mg/kg administered intraperitoneally; 5, 9, 13 days of ip treatment relative to tumor inoculation; settings: B16, ip, 312 h, route intraperitoneal
# [26] = species: Mus musculus; test: Cures is the number of survivors of the total treated mice (6) with L-1210 leukemia, at 30 days.
# [27] = species: Mus musculus; test: Cures is the number of survivors of the total treated mice (20) with B-16 melanoma, at 60 days.; method in brief: as §2
# [28] = species: Mus musculus; test: Cures is the number of survivors of the total treated mice (18) with P-388 leukemia, at 30 days.; method in brief: as §1
# [29] = tested on: Mus musculus; test: Percent increase in median life span of BDF1 mice with B-16 melanoma at dose 3 mg/kg administered intraperitoneally; range 116-129%, 1-9 days of ip treatment relative to tumor inoculation; settings: BDF1, B16, ip, route intraperitoneal; method in brief: as §3
# [30] = tested on: Mus musculus; test: Percent increase in median life span of BDF1 mice with L-1210 leukemia at dose 6.2 mg/kg administered intraperitoneally; 1, 5, 9 days of ip treatment relative to tumor inoculation; settings: BDF1, L1210, ip, 216 h, route intraperitoneal; method in brief: as §4
# [31] = tested on: Mus musculus; test: Percent increase in median life span of BDF1 mice with Colon 26 at dose 6.2 mg/kg administered intraperitoneally; 1, 5, 9 days of ip treatment relative to tumor inoculation; settings: BDF1, Colon 26, ip, 216 h, route intraperitoneal
# [32] = species: Mus musculus; test: Cures is the number of survivors of the total treated mice (10) with advanced B-16 melanoma, at 30 days.
# [33] = species: Mus musculus; test: Cures is the number of survivors of the total treated mice (17) with L-1210 leukemia, at 30 days.
# [34] = tested on: Mus musculus; test: Percent increase in median life span of BDF1 mice with B-16 melanoma at dose 6 mg/kg administered intraperitoneally; range 98-122%; 1-9 days of ip treatment relative to tumor inoculation; settings: BDF1, B16, ip, route intraperitoneal; method in brief: as §3
# [35] = tested on: Mus musculus; test: Percent increase in median life span of BDF1 mice with P-388 leukemia at dose 12.5 mg/kg administered intraperitoneally; 1, 5, 9 days of ip treatment relative to tumor inoculation; settings: BDF1, P388, ip, 216 h, route intraperitoneal; method in brief: as §4
# [36] = species: Mus musculus; test: Cures is the number of survivors of the total treated mice (20) with Colon 26, at 60 days.
# [37] = tested on: Mus musculus; test: Percent increase in median life span of BDF1 mice with advanced B-16 melanoma at dose 12.5 mg/kg administered intraperitoneally; 5, 9, 13 days of ip treatment relative to tumor inoculation; settings: BDF1, B16, ip, 312 h, route intraperitoneal
# [38] = tested on: Mus musculus; test: Percent increase in median life span of BDF1 mice with L-1210 leukemia at dose 12.5 mg/kg administered intraperitoneally; 1, 5, 9 days of ip treatment relative to tumor inoculation; settings: BDF1, L1210, ip, 216 h, route intraperitoneal; method in brief: as §4
# [39] = species: Mus musculus; test: Cures is the number of survivors of the total treated mice (10) with P-388 leukemia, at 30 days.; method in brief: as §1
# [40] = species: Mus musculus; test: Cures is the number of survivors of the total treated mice (42) with P-388 leukemia, at 30 days.; method in brief: as §1
# [41] = tested on: Mus musculus; test: Cures is the number of survivors of the total treated mice (6) with advanced L-1210 leukemia; treatment day +2 iv
# Method in brief: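 Advanced L-1210 leukemia, treated iv once on day +2 relative to tumor inoculation.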
# [42] = species: Mus musculus; test: Percent increase in median life span of BDF1 mice with advanced L-1210 leukemia
# [43] = tested on: Mus musculus; test: Percent increase in median life span of BDF1 mice with Colon 26 at dose 6.2 mg/kg administered intraperitoneally; Range is 114-150%; 1, 5, 9 days of ip treatment relative to tumor inoculation; settings: BDF1, Colon 26, ip, 216 h, route intraperitoneal
compound,measurement,setting,value
Cl.Cl.Fc1cccc2c(/C=N/NC3=NCCN3)c3ccccc3c(/C=N/NC3=NCCN3)c12,ILS at 3.1 mg/kg,[1],115%
same,Cures,[2],0
same,Cures,[3],1
same,ILS at 3.1 mg/kg,[4],100%
CC(C)N(CC/N=C(\S)N/N=C/c1c2ccccc2c(/C=N/N/C(S)=N/CCN(C(C)C)C(C)C)c2ccccc12)C(C)C.Cl.Cl,Cures,[2],0
same,ILS at 100 mg/kg,[5],53%
CN(C)CCCCC/N=C(\S)N/N=C/c1c2ccccc2c(/C=N/N/C(S)=N/CCCCCN(C)C)c2ccccc12.Cl.Cl,Cures,[2],0
same,ILS at 6 mg/kg,[6],97%
same,ILS at 25 mg/kg,[7],48%
same,Cures,[8],0
CN(/N=C/c1c2ccccc2c(/C=N/N(C)C2=NCCN2)c2ccccc12)C1=NCCN1,Cures,[9],1
same,ILS at 6.25 mg/kg,[10],124%
same,Cures,[8],0
same,ILS at 3 mg/kg,[11],95%
C/N=C(\NC)N/N=C/c1c2ccccc2c(/C=N/N/C(=N/C)NC)c2ccccc12,Cures,[9],1
same,ILS at 6.25 mg/kg,[10],118%
same,Cures,[8],0
same,ILS at 3 mg/kg,[11],111%
CN(C)C(=N)N/N=C/c1c2ccccc2c(/C=N/N=C(\N)N(C)C)c2cc(Cl)ccc12.Cl.Cl,ILS at 12.5 mg/kg,[12],82%
same,Cures,[2],0
same,ILS at 6 mg/kg,[13],39%
same,Cures,[8],0
Cl.Cl.Clc1cccc2c(/C=N/NC3=NCCN3)c3ccccc3c(/C=N/NC3=NCCN3)c12,Cures,[9],3
same,ILS at 1.5 mg/kg,[14],153%
same,Cures,[3],3
same,ILS at 6.25 mg/kg,[10],186%
Cl.Cl.Clc1ccc2c(/C=N/NC3=NCCCN3)c3ccccc3c(/C=N/NC3=NCCCN3)c2c1,ILS at 3.1 mg/kg,[15],175%
same,ILS at 6.25 mg/kg,[16],127%
same,Inhibition,[17],16%
same,ILS at 12.5 mg/kg,[18],80%
same,ILS at 6.2 mg/kg,[19],28%
same,Cures,[3],6
same,ILS at 3 mg/kg,[20],194%
same,ILS,[21],<25%
same,Cures,[22],1
same,Cures,[23],0
CN(C)C(=N)N/N=C/c1c2ccccc2c(/C=N/N=C(\N)N(C)C)c2ccccc12,Cures,[24],1
same,ILS at 6.25 mg/kg,[16],103%
same,ILS at 6.2 mg/kg,[25],41%
same,Cures,[26],0
same,Cures,[27],2
same,Cures,[28],3
same,ILS at 3 mg/kg,[29],125%
same,ILS at 6.2 mg/kg,[30],100%
same,ILS at 6.2 mg/kg,[31],167%
same,Cures,[32],2
C(=N\NC1=NCCN1)/c1c2ccccc2c(/C=N/NC2=NCCN2)c2ccccc12 [BISANTRENE],Cures,[33],0
same,Cures,[9],0
same,Inhibition,[17],20%
same,ILS at 6 mg/kg,[34],122%
same,ILS at 12.5 mg/kg,[35],137%
same,ILS at 12.5 mg/kg,[18],76%
same,Cures,[27],2
same,Cures,[36],6
same,ILS at 12.5 mg/kg,[37],54%
same,ILS at 12.5 mg/kg,[38],62%
same,Cures,[39],2
same,ILS,[21],<25%
same,Cures,[40],17
same,Cures,[41],0
same,ILS,[42],48%
same,ILS at 6.2 mg/kg,[43],114%
same,Cures,[32],2
